Results: ChEMBL document CHEMBL1155063 (Bioorg Med Chem, 2008)
Activity calls are given as the source filed them. The rule behind the calls is not given here.

Columns and labels:
[1] = biological target: T1, Telomerase reverse transcriptase (Homo sapiens, UniProt O14746); assay: Inhibition of telomerase in human H1299 cells at 1 to 20 uM by TRAP assay; assay type: cell-based
Procedure, shortened: (§1)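 Modified TRAP assay using 2 µg total lysate from H1299 lung cancer cells as the telomerase source. Compounds were tested at 1, 5, 10 and 20 µM. Products were resolved on 10% polyacrylamide gels and stained with SYBR Green. A Taq-polymerase internal control was included, along with positive and negative controls.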

[2] = Cytotoxicity against human H1299 cells at 100 uM after 48 hrs by MTT assay realtive to control; assay type: functional; settings: NCI-H1299, 48 h
Procedure, shortened: (§2)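 H1299 non-small-cell lung cells were kept in RPMI 1640 with 10% FBS and penicillin/streptomycin at 37 °C under 5% CO2. About 2 × 10^3 cells per well were pre-incubated for 24 h. Compound was added from freshly made DMSO solution diluted in complete medium and left for 48 h. MTT was then added for 4 h at 37 °C, followed by 20% SDS/50% DMF lysis buffer for 16 h at 37 °C, and absorbance read at 550 nm.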

[3] = Cytotoxicity against human H1299 cells at 10 uM after 48 hrs by MTT assay realtive to control; assay type: functional; settings: NCI-H1299, 48 h; procedure, shortened: as §2
[4] = Cytotoxicity against human TERT immortalized BJ1 cells at 100 uM after 48 hrs by MTT assay relative to control; assay type: cell-based, BJ
Procedure, shortened: (§3)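 hTERT-immortalized BJ1 fibroblasts were grown in DMEM with 10% FCS, 1 mM pyruvate and 4 mM […]. Cells (about 2 × 10^3 per well) were seeded and held 24 h at 37 °C. Compounds were freshly dissolved in DMSO, diluted into medium and left on the cells 48 h. MTT was added for 4 h, then SDS/DMF lysis buffer for 16 h. Absorbance was read at 550 nm and expressed relative to untreated cells (100%).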

[5] = Cytotoxicity against human TERT immortalized BJ1 cells at 10 uM after 48 hrs by MTT assay relative to control; assay type: cell-based, BJ; procedure, shortened: as §3
[6] = Cytotoxicity against human TERT immortalized BJ1 cells at 1 uM after 48 hrs by MTT assay relative to control; assay type: cell-based, BJ; procedure, shortened: as §3
[7] = biological target: T1, Telomerase reverse transcriptase; assay: Inhibition of G-quadruplex-induced human TERT in H1299 cells by TRAP assay; assay type: cell-based; procedure, shortened: as §1
[8] = Cell viability of human H1299 cells at 1 uM after 48 hrs by MTT assay relative to control; settings: NCI-H1299, 48 h
[9] = biological target: T1, Telomerase reverse transcriptase; assay: Effect on human TERT expressed in H1299 cells at 1 uM after 24 hrs by SEAP assay relative to control
[10] = biological target: T1, Telomerase reverse transcriptase; assay: Effect on human TERT expressed in H1299 cells at 10 uM after 24 hrs by SEAP assay relative to control
[11] = biological target: T1, Telomerase reverse transcriptase; assay: Effect on human TERT expressed in H1299 cells at 100 uM after 24 hrs by SEAP assay relative to control
[12] = biological target: T1, Telomerase reverse transcriptase; assay: Effect on human TERT expressed in BJ1 cells at 10 uM after 24 hrs by SEAP assay relative to control; settings: BJ
[13] = biological target: T1, Telomerase reverse transcriptase; assay: Effect on human TERT expressed in BJ1 cells at 100 uM after 24 hrs by SEAP assay relative to control; settings: BJ
[14] = biological target: T1, Telomerase reverse transcriptase; assay: Effect on human TERT expressed in BJ1 cells at 1 uM after 24 hrs by SEAP assay realtive to control; settings: BJ

T1 sequence (O14746 whole entry): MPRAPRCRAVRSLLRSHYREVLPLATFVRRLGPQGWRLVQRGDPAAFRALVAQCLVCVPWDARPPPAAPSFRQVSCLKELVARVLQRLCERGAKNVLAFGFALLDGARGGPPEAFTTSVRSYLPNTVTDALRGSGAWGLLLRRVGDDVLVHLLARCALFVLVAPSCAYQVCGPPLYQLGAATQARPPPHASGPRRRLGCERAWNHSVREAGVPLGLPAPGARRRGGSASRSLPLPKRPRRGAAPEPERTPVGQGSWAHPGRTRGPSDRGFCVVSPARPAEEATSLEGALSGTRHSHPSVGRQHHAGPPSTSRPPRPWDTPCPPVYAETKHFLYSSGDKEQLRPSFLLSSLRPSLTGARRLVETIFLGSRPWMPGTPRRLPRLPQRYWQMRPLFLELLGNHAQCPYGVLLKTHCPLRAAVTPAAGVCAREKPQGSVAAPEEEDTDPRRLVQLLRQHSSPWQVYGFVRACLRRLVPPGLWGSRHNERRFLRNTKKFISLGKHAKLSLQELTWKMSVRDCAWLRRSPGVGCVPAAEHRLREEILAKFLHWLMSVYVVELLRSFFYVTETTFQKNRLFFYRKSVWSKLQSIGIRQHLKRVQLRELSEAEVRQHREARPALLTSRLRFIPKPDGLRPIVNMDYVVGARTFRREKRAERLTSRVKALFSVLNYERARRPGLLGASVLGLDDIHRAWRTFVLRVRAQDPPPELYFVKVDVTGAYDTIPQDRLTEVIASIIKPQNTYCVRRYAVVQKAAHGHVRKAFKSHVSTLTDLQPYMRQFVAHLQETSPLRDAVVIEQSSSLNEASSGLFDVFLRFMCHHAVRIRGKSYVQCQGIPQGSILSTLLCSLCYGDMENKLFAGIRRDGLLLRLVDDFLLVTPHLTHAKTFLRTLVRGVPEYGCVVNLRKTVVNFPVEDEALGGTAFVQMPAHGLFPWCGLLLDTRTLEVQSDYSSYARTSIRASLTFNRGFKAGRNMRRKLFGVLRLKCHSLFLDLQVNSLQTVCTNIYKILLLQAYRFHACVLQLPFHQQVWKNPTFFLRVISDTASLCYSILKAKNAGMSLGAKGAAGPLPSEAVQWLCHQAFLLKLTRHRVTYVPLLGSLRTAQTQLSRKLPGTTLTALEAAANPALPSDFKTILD

With O=C(CCN1CCCCC1)Nc1ccc2c(c1)C(=O)c1cc(NC(=O)CCN3CCCCC3)ccc1C2=O the Activity [1] was “Active”, the viability at 100 µM [2] was 18% and the viability at 10 µM [3] was 44%. For the same molecule, the viability at 48 h, 100 µM [4] was 41%, the viability at 48 h, 10 µM [5] was 54% and the viability at 48 h, 1 µM [6] was 92%. For the same molecule, the IC50 [7] was 8.4 µM, the cell viability at 1 µM [8] was 87% and the residual activity [9] was 55%. For the same molecule, the residual activity [10] was 33% and the residual activity [11] was 25%.
For O=C(CCN1CCNCC1)Nc1ccc2c(c1)C(=O)c1cc(NC(=O)CCN3CCNCC3)ccc1C2=O, the Activity [1] was “Active”, the viability at 100 µM [2] was 102% and the viability at 10 µM [3] was 94%. For the same molecule, the viability at 48 h, 100 µM [4] was 88%, the viability at 48 h, 10 µM [5] was 100% and the viability at 48 h, 1 µM [6] was 96%. For the same molecule, the cell viability at 1 µM [8] was 97%, the residual activity [12] was 118% and the residual activity [9] was 75%. For the same molecule, the residual activity [13] was 131%, the residual activity [10] was 71% and the residual activity [11] was 71%.
In the case of CCCNCCC(=O)Nc1ccc2c(c1)C(=O)c1cc(NC(=O)CCNCCC)ccc1C2=O, the Activity [1] is reported as “Active”, the viability at 100 µM [2] is reported as 13% and the viability at 10 µM [3] is reported as 50%. The viability at 48 h, 100 µM [4] was 38%, the viability at 48 h, 10 µM [5] was 65% and the viability at 48 h, 1 µM [6] was 75%. The cell viability at 1 µM [8] was 80%, the residual activity [12] was 133% and the residual activity [9] was 52%. It also gave a residual activity [10] of 22% and a residual activity [11] of 13%.
O=C1c2ccc(NC(=O)C3CCCCC3)cc2C(=O)c2cc(NC(=O)C3CCCCC3)ccc21 gave a viability at 100 µM [2] of 52%, a viability at 10 µM [3] of 63% and a viability at 48 h, 100 µM [4] of 64%. It also gave a viability at 48 h, 10 µM [5] of 76%, a viability at 48 h, 1 µM [6] of 87% and a cell viability at 1 µM [8] of 90%. It also gave a residual activity [14] of 14%, a residual activity [12] of 14% and a residual activity [9] of 96%. It also gave a residual activity [13] of 22%, a residual activity [10] of 93% and a residual activity [11] of 80%.
In the case of O=C(CCCCl)Nc1ccc2c(c1)C(=O)c1cc(NC(=O)CCCCl)ccc1C2=O, the viability at 100 µM [2] is reported as 22%, the viability at 10 µM [3] is reported as 40% and the viability at 48 h, 100 µM [4] is reported as 58%. It also gave a viability at 48 h, 10 µM [5] of 62%, a viability at 48 h, 1 µM [6] of 72% and a cell viability at 1 µM [8] of 84%. The residual activity [14] was 13%, the residual activity [12] was 42% and the residual activity [9] was 88%. For the same molecule, the residual activity [13] was 75%, the residual activity [10] was 86% and the residual activity [11] was 78%.
Work on CCC(=O)Nc1ccc2c(c1)C(=O)c1cc(NC(=O)CC)ccc1C2=O yielded a viability at 100 µM [2] of 35%, a viability at 10 µM [3] of 38% and a viability at 48 h, 100 µM [4] of 48%. The viability at 48 h, 10 µM [5] was 57%, the viability at 48 h, 1 µM [6] was 77% and the cell viability at 1 µM [8] was 70%. For the same molecule, the residual activity [14] was 78%, the residual activity [12] was 64% and the residual activity [9] was 90%. The residual activity [13] was 51%, the residual activity [10] was 95% and the residual activity [11] was 85%.
With CCNCCC(=O)Nc1ccc2c(c1)C(=O)c1cc(NC(=O)CCNCC)ccc1C2=O the Activity [1] was “Active”, the viability at 100 µM [2] was 34% and the viability at 10 µM [3] was 59%. For the same molecule, the viability at 48 h, 100 µM [4] was 42%, the viability at 48 h, 10 µM [5] was 73% and the viability at 48 h, 1 µM [6] was 82%. For the same molecule, the cell viability at 1 µM [8] was 86%, the residual activity [9] was 68% and the residual activity [13] was 97%. For the same molecule, the residual activity [10] was 33% and the residual activity [11] was 22%.
With CN(C)CCC(=O)Nc1ccc2c(c1)C(=O)c1cc(NC(=O)CCN(C)C)ccc1C2=O the Activity [1] was “Active”, the viability at 100 µM [2] was 1% and the viability at 10 µM [3] was 53%. The viability at 48 h, 100 µM [4] was 22%, the viability at 48 h, 10 µM [5] was 30% and the viability at 48 h, 1 µM [6] was 94%. It also gave a cell viability at 1 µM [8] of 1%, a residual activity [14] of 86% and a residual activity [12] of 61%. The residual activity [9] was 5%, the residual activity [13] was 38% and the residual activity [10] was 13%. For the same molecule, the residual activity [11] was 1%.
O=C(CCc1ccccc1)Nc1ccc2c(c1)C(=O)c1cc(NC(=O)CCc3ccccc3)ccc1C2=O showed a viability at 100 µM [2] of 76%, a viability at 10 µM [3] of 94% and a viability at 48 h, 100 µM [4] of 44%. It also gave a viability at 48 h, 10 µM [5] of 44%, a viability at 48 h, 1 µM [6] of 89% and a cell viability at 1 µM [8] of 102%. It also gave a residual activity [14] of 74%, a residual activity [12] of 92% and a residual activity [9] of 89%. The residual activity [13] was 43%, the residual activity [10] was 79% and the residual activity [11] was 61%.
Work on O=C(CN1CCCCC1)Nc1ccc2c(c1)C(=O)c1cc(NC(=O)CN3CCCCC3)ccc1C2=O yielded a viability at 100 µM [2] of 35%, a viability at 10 µM [3] of 37% and a viability at 48 h, 100 µM [4] of 22%. The viability at 48 h, 10 µM [5] was 78%, the viability at 48 h, 1 µM [6] was 89% and the cell viability at 1 µM [8] was 50%. For the same molecule, the residual activity [14] was 118%, the residual activity [12] was 121% and the residual activity [9] was 74%. It also gave a residual activity [13] of 103%, a residual activity [10] of 69% and a residual activity [11] of 63%.
